Where “and” joins values, the source holds several entries; their conditions need not be identical. Equal entries are not always repeated. Calls of active or inactive are those of the source.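 The calls were made as follows: active = CPE inhibition of 50% or more; inactive = the rest.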
Tests used:
[1] = system: HEp-2 RSV Long CPE inhibition, luminescence viability; test: RSV cytopathic effect inhibition in HEp-2 cells, dose response, cell-based, synthesized compounds, set 14 (AID 588485)
Outline: (§1)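 Incubation: 6 days at 37 °C. Assay system: HEp-2 human cells infected with RSV strain Long. Detection: luminescent CPE readout. Repeats: each dose tested in triplicate. Reagent: RSV strain Long virus at MOI 0.45. Control set: cells-only and virus-infected wells. Compound dosing: 8-point twofold dilution series, 0.39 to 50 µM final, 0.5% DMSO.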

[2] = as above; settings: HEp-2 RSV Long CPE inhibition, luminescence viability; at 50 µM (top of the series)
Outline: as §1

SMILES | IC50 [1] | CPE inhibition [2]
CN(C)c1ccc(Cn2c(=O)n(Cc3ccc(C(=O)NCC4COC4)cc3)c(=O)c3ccccc32)cc1 | 1250 nM | –
COCCCNC(=O)c1ccc(Cn2c(=O)c3ccccc3n(Cc3ccc([N+](=O)[O-])cc3)c2=O)cc1 | 460 nM | –
O=C(O)c1ccc(Cn2c(=O)n(Cc3ccc(C(=O)NCC4COC4)cc3)c(=O)c3ccccc32)cc1 | – | 0.24% (inactive) and 0.09% (inactive)
CC(C)c1ccc(Cn2c(=O)n(Cc3ccc(C(=O)NCc4ccco4)cc3)c(=O)c3ccccc32)cc1 | 1350 nM | –
